Published values pooled from the literature.
Each line is one published result; the experiments were not run side by side.
Cell line: HL-60
Read-out: cell growth or viability

COc1cccc2c1C(=O)c1c(O)c3c(c(O)c1C2=O)C[C@@](O)(C(=O)CO)C[C@@H]3O[C@H]1C[C@H](N)[C@H](O)[C@H](C)O1 — IC50 (MTT; 72 h): 1.08 µM
CCCCN(Cc1ccc(C(=O)NO)cc1)C(=O)Nc1ccccc1 — IC50 (ATP luminescence; 72 h): 0.894 µM
CN1c2ccccc2C(=O)N2[C@H](C(=O)Nc3ccc(C(=O)Nc4ccccc4N)cc3)Cc3c([nH]c4ccccc34)[C@@H]12 — IC50: 0.56 µM
O=C(Nc1nnc(-c2cc3ccccc3[nH]2)s1)c1cc2c([nH]c3ccccc32)c(-c2ccccc2)n1 — IC50 (MTT; 72 h): 8.25 µM
CC(C)C[C@H](NC(=O)[C@H](Cc1ccccc1)NC(=O)c1cnccn1)B(O)O — IC50 (ATP luminescence): 0.0041 µM
COc1ccc(C(=O)c2ccccc2)c(O)c1 — IC50 (resazurin; 72 h; dark): ~120 µM
COc1cc(-c2nc(C(=O)Nc3nnc(-c4cc5ccccc5n4C)s3)cc3c2[nH]c2ccccc23)cc(OC)c1OC — IC50 (MTT; 72 h): 10 µM
COc1cc(O)c(C(=O)c2ccccc2)cc1S(=O)(=O)O — IC50 (resazurin; 72 h; dark): > 100 µM
O=C(Nc1nnc(-c2cc3ccccc3[nH]2)s1)c1cc2c([nH]c3ccccc32)c(-c2ccc(F)cc2)n1 — IC50 (MTT; 72 h): 9.85 µM
CCCON(Cc1ccc(C(=O)NO)cc1)C(=O)Nc1ccc(N(C)C)cc1 — IC50 (ATP luminescence; 72 h): 12.9 µM
O=c1[nH]c(=S)n(Cc2ccc(Cl)cc2CNCC(F)(F)F)c2cc[nH]c12 — IC50: 1.3 µM
CC[C@@H](C)[C@H](N)C(=O)N1Cc2ccccc2C1 — IC50 (ATP luminescence; 48 h): 2.14 µM
